Compound activity from PubChem BioAssay.
NCF1 inh: p47phox/p22phox peptide binding inhibitors, primary screen, biochemical, uHTS, NADPH oxidase regulatory subunit; Neutrophil cytosol factor 1 (Homo sapiens), P14598; fluorescence polarization, 2 h; inhibition, % at 24.7 µM; 220,000 tested, 0.53% active
eIF4E-4G inh: eIF4E–eIF4G protein interaction inhibitors, primary screen, biochemical, uHTS, TR-FRET, eIF4GI fragment; Eukaryotic translation initiation factor 4E (Mus musculus) + Eukaryotic translation …; TR-FRET eIF4E-eIF4GI(517-606) binding, 2 h; inhibition, % at 21.7 µM; 220,000 tested, 0.37% active
SUMO HTRF inh: inhibitors of in vitro SUMOylation cascade, primary screen, biochemical, HTRF, uHTS; SUMO-conjugating enzyme UBC9 (Homo sapiens), P63279; HTRF SUMOylation assay, SAE1/SAE2 + UBC9; inhibition, % at 35 µM; 290,000 tested, 0.36% active; AID 2006, 2009; in the data active = inhibition above about 50%, passing the limit was not always enough
p97 ATPase inh: inhibitors of human p97 ATPase, primary screen, biochemical. 220,000 tested, 0.42% active. recombinant p97 ATPase, Kinase-Glo ATP luminescence, 3 h. inhibition, % at 8 µM. Transitional endoplasmic reticulum ATPase (Homo sapiens), P55072; in the data active = inhibition above about 15%
TbMetRS inhib: T. brucei MetRS inhibitors, primary screen, biochemical, luminescence. 360,000 tested, 0.4% active. purified T. brucei MetRS, ATP depletion, Kinase-Glo luminescence. inhibition, % at 11.9 µM;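 active = inhibition above a per-plate cutoff of the control wells' mean inhibition plus 3 SD, cut at about 5.5% in these data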
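Dosing: 11.9 µM compound single dose, 0.9% DMSO; Assay system: purified T. brucei MetRS enzyme; Measured by: Kinase-Glo luciferase luminescence reporting remaining unconsumed ATP; Schedule: 15 min plus 2 h at 25 °C.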
14-3-3 Bad PPI: inhibitors of 14-3-3 zeta/Bad binding, primary screen, biochemical, TR-FRET, bovine 14-3-3 zeta. inhibition, % at 21.7 µM. TR-FRET 14-3-3zeta/Dy647-pBad peptide displacement, 1 h. 220,000 tested, 0.71% active. 14-3-3 protein zeta/delta (Bos taurus), P63103;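 active = inhibition above about 70%, limit read from the data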
Of the large screens only hits and unclear results are named; the others gave an inactive call; [ ] = another dose, or the depositor's remark. In the library only some 1.6% were active in any assay of this set; here they are far more common.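 The calls were made as follows, unless noted: active = inhibition above about 30% (limit read from the data); inactive = the rest.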

CN(C(=O)C1CCCO1)c1nnc(-c2cnccn2)s1 (centres undefined)	none
O=C(OCC(=O)N1CCN(C(=O)c2ccco2)CC1)c1cc(-c2ccco2)nc2ccccc12	none
C/C(=N\OCC(=O)Nn1c(=O)[nH]c2ccccc2c1=O)c1cccs1	NCF1 inh 174
Cc1cc(N2C(=O)C3C4C=CC(C4)C3C2=O)ccc1Br (centres undefined)	none
CCC(CC)C(=O)N1N=C(c2ccc(NS(C)(=O)=O)cc2)CC1c1ccc(C)cc1 (centres undefined)	none
CCOC(=O)c1ccc(NCCc2ccc(OC)c(OC)c2)c(N)c1	none (no result: NCF1 inh, eIF4E-4G inh, p97 ATPase inh, 14-3-3 Bad PPI)
Cc1cc(C(=O)OCC(=O)Nc2cc(S(=O)(=O)N3CCOCC3)ccc2Cl)c(C)o1	p97 ATPase inh 16.0
CCCOc1ccc(/C(O)=C2\C(=O)C(=O)N(CCCOC)C23C(=O)N(C)c2ccccc23)cc1 (centres undefined)	14-3-3 Bad PPI 70
COc1ccc2[nH]c(=O)c(CN(CCN3CCCC3)C(=O)Nc3ccccc3Cl)cc2c1	eIF4E-4G inh 58 (no result: p97 ATPase inh)
COc1ccc(CNC(=O)c2c(O)c3cccc4c3n(c2=O)CCC4)cc1OC	NCF1 inh 54
O=C(OCC(=O)N1CCN(C(=O)c2ccco2)CC1)c1cc(-c2ccc(Cl)c(Cl)c2Cl)nc2ccccc12	NCF1 inh 37
CN1C(=S)N(c2cccnc2)C(=O)/C1=C\c1ccc(C(C)(C)C)cc1	none
CSc1ccc(S(=O)(=O)NCc2ccc(Cl)cc2Cl)cc1	TbMetRS inhib 7.5
Cc1nc2c(OCCN3C(=O)c4ccccc4C3=O)cccn2c1N(C)C(=O)CCC1CCCC1	none (no result: NCF1 inh, eIF4E-4G inh, SUMO HTRF inh, p97 ATPase inh, 14-3-3 Bad PPI)
C/C(=N\NC(=O)c1cc(-c2ccco2)nc2ccccc12)c1cccnc1	SUMO HTRF inh 60
N#C/C(=C\c1ccc(OCc2ccc(Cl)cc2)cc1)C(=O)Nc1cccc(C(=O)O)c1	SUMO HTRF inh 54 (no result: NCF1 inh, eIF4E-4G inh, p97 ATPase inh, 14-3-3 Bad PPI)
O=C(c1cccc(C(F)(F)F)c1)N1CCN(CCc2ccccc2)CC1	none (no result: NCF1 inh, eIF4E-4G inh, p97 ATPase inh, 14-3-3 Bad PPI)
COc1ccc(OC)c(-c2cc(C(=O)Nc3ccc(F)cc3F)no2)c1	14-3-3 Bad PPI 88
O=C(Nc1ccc(-n2nncc2-c2ccco2)cc1)c1cc2ccccc2oc1=O	14-3-3 Bad PPI 79[fluorescence artefact?] (no result: SUMO HTRF inh)
NC(Cc1ccc(C(F)(F)F)cc1)c1csc(NC(=O)Nc2ccccc2Cl)n1 (centres undefined)	none (no result: NCF1 inh, eIF4E-4G inh, SUMO HTRF inh, p97 ATPase inh, 14-3-3 Bad PPI)
CC[C@@]1(O)C(=O)OCc2c1cc1n(c2=O)Cc2cc3c(N)cccc3nc2-1	SUMO HTRF inh 94.6 (no result: p97 ATPase inh)
O=C(CSc1nnc(SCc2ccccc2Cl)s1)N/N=C/c1c[nH]c2ccccc12	none
COc1ccc(CCCC(=O)N/N=C\c2cccs2)cc1	14-3-3 Bad PPI 97
CCOc1ccc(S(=O)(=O)NCCOC)cc1C	14-3-3 Bad PPI 73
COc1ccc(C(=O)C(=O)N2CCC(c3ccccc3)CC2)cn1	none (no result: NCF1 inh, eIF4E-4G inh, SUMO HTRF inh, p97 ATPase inh, 14-3-3 Bad PPI)
CSc1ncccc1C(=O)OCC(=O)N(C)Cc1ccc(C)cc1	none (no result: NCF1 inh, eIF4E-4G inh, SUMO HTRF inh, p97 ATPase inh, 14-3-3 Bad PPI)
Cc1nn(Cc2ccccc2)c(C)c1C(=O)NCCN1C(=O)S/C(=C\c2ccccc2)C1=O	NCF1 inh 30.2
COc1ccc(Cc2nnc(NC(=O)c3ccccc3F)s2)cc1OC	SUMO HTRF inh 93 (no result: NCF1 inh, eIF4E-4G inh, p97 ATPase inh, 14-3-3 Bad PPI)
Cc1cncn1CCc1nc2c3ccccc3nc(SCC(=O)Nc3cccc(Cl)c3)n2n1	NCF1 inh 50
Nc1cc(Cl)ccc1Oc1ccc(Cl)cc1	14-3-3 Bad PPI 80.5
CN(C)c1ccc2nc3ccc(=O)cc-3sc2c1	none (no result: NCF1 inh, eIF4E-4G inh, SUMO HTRF inh, p97 ATPase inh, 14-3-3 Bad PPI)
O=C(COc1ccc([N+](=O)[O-])cc1)Nc1ccc(NC(=O)c2ccccc2)cc1	none (no result: NCF1 inh, eIF4E-4G inh, p97 ATPase inh, 14-3-3 Bad PPI)
CC(=O)Nc1ccc(Nc2nc(-c3cc4ccccc4oc3=O)cs2)cc1	none (no result: NCF1 inh, eIF4E-4G inh, p97 ATPase inh, 14-3-3 Bad PPI)
CC1(C)CC2(CC(c3ccccc3)Oc3cc(O)ccc32)NC(=S)N1 (centres undefined)	none
CCOc1ccc2c(c1)nc(SCC(=O)c1ccc(Br)s1)n2C	none
O=C(CSc1nnc(CNC(=O)c2c(F)cccc2Cl)o1)NCc1ccccc1	none (no result: NCF1 inh, eIF4E-4G inh, p97 ATPase inh, 14-3-3 Bad PPI)
c1ccc(-c2cc(-c3nnc4n3N=C(c3ccc5ccccc5c3)CS4)[nH]n2)cc1	NCF1 inh 45
